Measurements taken from PMC11389331 (BMC Biology, 2024).

Assays:
[1] = tested on: B. dioryctriae; conditions: cited from earlier work
[2] = tested on: B. dioryctriae; assay: Y-tube olfactometer assay; format: in vivo, Baryscapus dioryctriae; conditions: 20 μL test chemical vs paraffin oil, chi-square test
Outline: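 Binary Y-tube (1.1 cm diameter, 6 cm base and arms, 60° between arms) used with wasps reared at 25 ± 1 °C, 50 ± 5% RH. One arm held 20 × 50 mm filter paper loaded with 20 μL test chemical; the other held 20 μL paraffin oil. After every five wasps, the tube was cleaned with dehydrated alcohol and air-dried, and odour sides were swapped.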

Structure (SMILES)	effect on reproductive efficiency of B. dioryctriae [1]	behavioral response (attraction) of B. dioryctriae adults [2]
CCCCCC=C(C=O)CCCC [2-butyl-2-octenal]	significantly improve	–
C=C1CC[C@H]2O[C@]2(C)CC[C@@H]2[C@@H]1CC2(C)C [Caryophyllene oxide]	–	does not attract
CC1=CCC(C(C)C)=CC1 [g-Terpinene]	–	significantly attract
CC1=CCC2CC1C2(C)C (stereo not drawn) [α-Pinene]	–	significantly attract
